Compound activity (PubChem)
Only some compounds are listed: those with a hit (about 2.1% of all), similar ones and a draw of the others.
MEKK3 PB1 HTS – modulators (inhibitors or enhancers) of MEK5 binding to human MEKK3 PB1 domain. Q99759. bead-based flow cytometry, Alexa488-MEK5 binding to MEKK3; actives lie on both sides; 0 = blocked by unlabeled MEK5, 100 = vehicle. binding response (% of control), % at 10 µM. actives 1.4% (n = 290,000);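 active = binding response more than 3 SD above or below the average of its plate-row segment, actives on both sides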;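 also: Alexa488 bead fluorescence after subtracting the streptavidin-only scavenger bead signal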
MEKK2wt PB1 HTS – raises or lowers MEK5 binding to wildtype human MEKK2 PB1 domain | bead flow cytometry, Alexa488-MEK5 binding to MEKK2 WT; actives lie on both sides | binding response (% of control), % at 10 µM | actives 1.1% (n = 290,000) | AID 1531; in the data active = binding response below about 67% or above about 130%
GSK3beta inhib – human GSK3beta kinase inhibition. P49841. activity score (negative = inhibition), % at 10 µM. AID 2097. GST-GSK3beta kinase, ADP-Glo luminescence, 60 min; stronger effect = lower value. actives 0.038% (n = 300,000);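 active = more than half of replicate wells score below -50%, meaning over 50% inhibition versus plate controls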;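 also: 0% = median DMSO wells and -100% = median GW8510 positive control wells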
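Test system: GST-fused GSK3beta enzyme, cell-free | Quantity: 1.6 ng GST-GSK3beta enzyme per well | Reagent: 25 µM ATP with peptide substrate | Schedule: 60 min enzyme reaction, room temperature | Signal: Luminescent ADP-Glo measurement of ADP formed | Read-out basis: Score relative to plate controls | Control set: DMSO and 20 µM GW8510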
MEKK2 mut-MEK5 – signal of MEK5 binding to mutant human MEKK2 PB1 domain | bead flow cytometry, Alexa488-MEK5 binding to MEKK2 mutant | percent response, % at 10 µM | actives 0.35% (n = 290,000); in the data active = percent response above about 24%, passing the limit was not always enough
GSK3 alpha inh – inhibitors of human GSK-3 alpha kinase; AID 2650; ADP-Glo luminescence, 60 min; actives 0.1% (n = 320,000); inhibition, % at 10 µM;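 active = more than half of replicates show inhibition above 20%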;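 also: GST-tagged GSK-3 alpha with peptide substrate and 25 µM ATP; 0% = DMSO neutral wells and 100% = GW8510 positive control wells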
STK33 inh – human STK33 kinase inhibition; Q9BYT3; purified STK33, MBP phosphorylation, ADP-Glo luminescence; inhibition, % at 10 µM; actives 0.073% (n = 320,000);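 active = inhibition at or above 25%, using the most active replicate where run in duplicate; inactive = inhibition below 25%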
Target sequence (Q9BYT3 whole entry, looked up): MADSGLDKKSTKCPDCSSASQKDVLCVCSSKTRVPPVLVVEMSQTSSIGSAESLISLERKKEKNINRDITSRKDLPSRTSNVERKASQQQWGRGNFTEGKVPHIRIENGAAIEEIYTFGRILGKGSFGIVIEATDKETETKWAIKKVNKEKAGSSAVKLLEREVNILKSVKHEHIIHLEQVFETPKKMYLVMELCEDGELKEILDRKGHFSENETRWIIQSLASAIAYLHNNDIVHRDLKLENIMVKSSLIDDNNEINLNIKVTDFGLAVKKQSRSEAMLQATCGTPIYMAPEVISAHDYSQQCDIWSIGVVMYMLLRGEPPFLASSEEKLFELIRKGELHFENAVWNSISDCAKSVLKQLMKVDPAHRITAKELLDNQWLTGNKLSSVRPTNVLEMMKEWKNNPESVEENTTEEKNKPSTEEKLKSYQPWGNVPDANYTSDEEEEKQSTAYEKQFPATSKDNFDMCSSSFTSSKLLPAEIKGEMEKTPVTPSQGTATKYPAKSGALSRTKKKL
MEKK2wt confirm – raises or lowers MEK5 binding to wildtype human MEKK2, retest; shares compounds with MEKK3 PB1 HTS; bead flow cytometry, Alexa488-MEK5 binding to MEKK2 WT; actives lie on both sides; binding response (% of control), % at 10 µM; actives 2.4% (n = 5,900); AID 1892; in the data active = binding response below about 16% or above about 210%; inactive = in between
MEKK2mut confirm – signal of MEK5 binding to mutant human MEKK2, retest; shares compounds with MEKK3 PB1 HTS; bead flow cytometry, Alexa488-MEK5 binding to MEKK2 mutant; percent response, % at 10 µM; actives 2% (n = 5,900); in the data active = percent response mostly above about 71%, no sharp cut-off; inactive = mostly below about 38%;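 also: higher means compound restores mutant binding toward wildtype level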
MEKK3 confirm – confirmation of inhibitors of MEK5 binding to human MEKK3; shares compounds with MEKK3 PB1 HTS; bead flow cytometry, Alexa488-MEK5 binding to MEKK3; stronger effect = lower value; binding response (% of control), % at 10 µM; actives 1.8% (n = 5,900); AID 1894;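 active = binding response below 72% of control, or above a set upper limit, though filed actives all read lower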;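 also: 100% = DMSO only wells and 0% = binding blocked by excess unlabeled MEK5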
Numbers without * were called inactive; . = no result given; [ ] = dose if it differs, or a comment.

SMILES | MEKK3 PB1 HTS | MEKK2wt PB1 HTS | GSK3beta inhib | MEKK2 mut-MEK5 | GSK3 alpha inh | STK33 inh | MEKK2wt confirm | MEKK2mut confirm | MEKK3 confirm
Cc1cccc(CC(=O)Nc2cccnc2)c1 | 104 | 103 | -2 | 9 | -1 | 0 | . | . | .
CSc1nc2ccccc2n1Cc1cccc([N+](=O)[O-])c1 | 152* | 108 | 0 | 1 | -2 | 0 | 100 | -5 | 103
CC(C)(C)C(=O)NC(=S)NCCc1ccccc1 | 1.0*[inhibitor] | 1.0*[inhibitor] | 1 | -39 | 0 | 0 | 102 | 0 | 105
CCC(=O)c1ccc(OCC(O)CN2CCN(C(c3ccccc3)c3ccccc3)CC2)cc1 (stereo not given) | 105 | 158* | -2 | 18 | -1 | 1 | 114 | 8 | 103
COc1ccc2c(c1)CCc1cnc(N)nc1-2 | 102 | 99 | -2 | 2 | 11 | 13 | . | . | .
CC(=O)Nc1ccc(N2C(=O)CSC2c2ccc(F)cc2)cc1 (stereo not given) | 81*[inhibitor] | 80 | 1 | -4 | 4 | -1 | 99 | 0 | 100
O=C1NC(Cc2ccccc2)c2nc3ccc(F)cc3c(=O)n2-c2cc(Cl)ccc21 (stereo not given) | . | . | . | . | 1 | 0 | . | . | .
COc1ccccc1N1CCN(S(=O)(=O)CCNC(=O)C2CCCCC2)CC1 | . | . | 4 | . | 4 | 1 | . | . | .
O=C(CCc1nc2ccccc2c(=O)[nH]1)Nc1nnc(SCc2ccccc2F)s1 | . | . | . | . | 8 | -1 | . | . | .
CCN(CC)S(=O)(=O)c1ccc(NC(=O)[C@@H](NC(=O)c2cc(OC)cc(OC)c2)C(C)C)cc1 | 105 | 110 | -1 | 1 | 0 | -1 | . | . | .
Cc1ccc2nc(N(CCCN(C)C)C(=O)CN3C(=O)c4ccccc4C3=O)sc2c1 | 100 | 125 | -2 | 9 | 0 | -1 | . | . | .
CCC(C)c1ccc(N(CC(=O)NC(C)(C)C)C(=O)CNC(=O)c2cccs2)cc1 (stereo not given) | 96 | 99 | 1 | -1 | 1 | 3 | . | . | .
CCn1nc(NC(=O)c2cccs2)c2cc3ccccc3nc21 | 81 | 88 | 3 | -1 | 2 | 2 | . | . | .
CC(C)c1c(C(=O)N/N=C/c2cccnc2)nnn1-c1nonc1N | 101 | 101 | 1 | 4 | -1 | -1 | . | . | .
CCc1ccc2nc(N(CCCN(C)C)C(=O)c3ccc(S(=O)(=O)N4CCCc5ccccc54)cc3)sc2c1 | 97 | 188* | -2 | 32* | 2 | 1 | 203 | 52 | 107
CCCCC1(C)Cc2ccccc2C(=S)N1 (stereo not given) | 2.0*[inhibitor] | 2.0*[inhibitor] | -3 | -16 | -2 | 0 | 108 | 2 | 103
Cc1cc(Cl)ccc1NC(=S)NCc1ccccc1Cl | 128* | 109 | 0 | 0 | -1 | -1 | 103 | 2 | 101
COC(=O)C1=C(C)N(Cc2ccccc2)C(=NCc2cccc(Cl)c2)N[C@H]1c1ccccc1 | . | . | . | . | 1 | 3 | . | . | .
CCOCCCNC(=S)NCCCNc1nc2cc3c(cc2cc1C#N)OCO3 | 1.0*[inhibitor] | -4.0*[inhibitor] | 0 | -18 | 4 | 1 | 97 | -2 | 99
CCCN(C(=O)Cc1coc2cc(OC)ccc12)C1CCS(=O)(=O)C1 (stereo not given) | . | . | . | . | -2 | -1 | . | . | .
